Reference: ChEMBL document CHEMBL1155362, “Synthesis, characterization and derivatization of some novel types of mono- and bis-imidazolidineiminothiones and imidazolidineiminodithiones with antitumor, antiviral, antibacterial and antifungal activities--part I” (Eur J Med Chem, 2009)
Converted amounts (≈) assume the structure as drawn.

How the values were obtained:
[1] = tested on: Bacillus subtilis; experiment: Antibacterial activity against Bacillus subtilis NCIB 3610 at 1 mg/ml by agar disk diffusion assay; assay type: functional; conditions: for zone of inhibition at 1000 µg/mL: Bacillus subtilis, NCIB 3610, read-out: DIZ
[2] = tested on: Aspergillus niger; experiment: Antifungal activity against Aspergillus niger Ferm-BAM C-21 at 1 mg/ml by agar disk diffusion assay; assay type: functional; conditions: read-out: DIZ
Method in brief: (§1)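 Fungi maintained on Czapek's Dox agar; agar well diffusion with 1 cm wells and […] of each concentration (1, 2.5, 5 mg/mL) in DMF; inhibition zone diameter measured.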

[3] = tested on: Salmonella typhi; experiment: Antimicrobial activity against Salmonella typhi NCIMB 9331 by macrotube dilution assay; assay type: functional, Salmonella enterica subsp. enterica serovar Typhi; conditions: Salmonella enterica
[4] = tested on: Aspergillus niger; experiment: Antifungal activity against Aspergillus niger Ferm-BAM C-21 at 5 mg/ml by agar disk diffusion assay; assay type: functional; conditions: read-out: DIZ; method in brief: as §1
[5] = tested on: Bacillus subtilis; experiment: Antibacterial activity against Bacillus subtilis NCIB 3610 at 2.5 mg/ml by agar disk diffusion assay; assay type: functional; conditions: for zone of inhibition at 2500 µg/mL: Bacillus subtilis, NCIB 3610, read-out: DIZ
[6] = tested on: Pseudomonas aeruginosa; experiment: Antibacterial activity against Pseudomonas aeruginosa NCIB 9016 at 5 mg/ml by agar disk diffusion assay; assay type: functional; conditions: for zone of inhibition at 5000 µg/mL: Pseudomonas aeruginosa, NCIB 9016, read-out: DIZ
[7] = tested on: Candida albicans; experiment: Antifungal activity against Candida albicans IMRU 3669 at 5 mg/ml by agar disk diffusion assay; assay type: functional; conditions: Candida albicans, IMRU 3669; read-out: DIZ; method in brief: as §1
[8] = tested on: Bacillus subtilis; experiment: Antibacterial activity against Bacillus subtilis NCIB 3610 at 5 mg/ml by agar disk diffusion assay; assay type: functional; conditions: for zone of inhibition at 5000 µg/mL: Bacillus subtilis, NCIB 3610, read-out: DIZ
[9] = tested on: Aspergillus niger; experiment: Antifungal activity against Aspergillus niger Ferm-BAM C-21 by macrotube dilution assay; assay type: functional
Method in brief: (§2)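 Macrotube twofold dilution per NCCLS/CLSI guidelines for fungi; 2 mg compound in 2.0 mL DMF, serially diluted across 14 tubes of Czapek's Dox medium, with a control tube; inoculum added to halve the concentration; 30 °C for 72 h; MIC is the lowest concentration without visible growth.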

[10] = tested on: Staphylococcus aureus; experiment: Antimicrobial activity against Staphylococcus aureus NCTC 7447 by macrotube dilution assay; assay type: functional
[11] = tested on: Candida albicans; experiment: Antifungal activity against Candida albicans IMRU 3669 by macrotube dilution assay; assay type: functional; method in brief: as §2
[12] = tested on: Candida albicans; experiment: Antifungal activity against Candida albicans IMRU 3669 at 2.5 mg/ml by agar disk diffusion assay; assay type: functional; conditions: read-out: DIZ; method in brief: as §1
[13] = tested on: Pseudomonas aeruginosa; experiment: Antibacterial activity against Pseudomonas aeruginosa NCIB 9016 at 2.5 mg/ml by agar disk diffusion assay; assay type: functional; conditions: for zone of inhibition at 2500 µg/mL: Pseudomonas aeruginosa, NCIB 9016, read-out: DIZ
[14] = tested on: Pseudomonas aeruginosa; experiment: Antibacterial activity against Pseudomonas aeruginosa NCIB 9016 at 1 mg/ml by agar disk diffusion assay; assay type: functional; conditions: for zone of inhibition at 1000 µg/mL: Pseudomonas aeruginosa, NCIB 9016, read-out: DIZ
[15] = tested on: Klebsiella pneumoniae; experiment: Antimicrobial activity against Klebsiella pneumoniae NCIMB 9111 by macrotube dilution assay; assay type: functional
[16] = tested on: Candida albicans; experiment: Antifungal activity against Candida albicans IMRU 3669 at 1 mg/ml by agar disk diffusion assay; assay type: functional; conditions: read-out: DIZ; method in brief: as §1
[17] = tested on: Aspergillus niger; experiment: Antifungal activity against Aspergillus niger Ferm-BAM C-21 at 2.5 mg/ml by agar disk diffusion assay; assay type: functional; conditions: read-out: DIZ; method in brief: as §1
[18] = tested on: Bacillus subtilis; experiment: Antimicrobial activity against Bacillus subtilis NCTC 1040 by macrotube dilution assay; assay type: functional
[19] = Antitumor activity against mouse EAC cells assessed as inhibition of cell viability at 25 ug/ml after 2 hrs by trypan blue exclusion assay; assay type: functional; conditions: Ehrlich
Method in brief: (§3)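 EAC cells aspirated from ascitic fluid of inoculated mice and diluted in saline; 0.1 mL cell suspension, 0.8 mL RPMI 1640 and 0.1 mL compound (25, 50 or 100) incubated 2 h at 37 °C; non-viable cells counted by trypan blue exclusion; % non-viable = dead/total × 100.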

[20] = Antitumor activity against mouse EAC cells assessed as inhibition of cell viability at 50 ug/ml after 2 hrs by trypan blue exclusion assay; assay type: functional; conditions: Ehrlich; method in brief: as §3
[21] = tested on: HepG2; experiment: Cytotoxicity against human HepG2 cells assessed as surviving fraction after 48 hrs by SRB assay; assay type: functional, cell-based
Method in brief: (§4)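 Cells seeded at 10⁴ cells/well and left 24 h to attach, then exposed to […] in triplicate wells per dose. Incubation 48 h, 37 °C, 5% CO₂. Cells fixed and stained with sulforhodamine B, excess dye removed with acetic acid, bound dye taken up in Tris EDTA and read on an ELISA reader. Surviving fraction plotted against concentration.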

[22] = tested on: HeLa; experiment: Cytotoxicity against human HeLa cells assessed as surviving fraction after 48 hrs by SRB assay; assay type: functional, cell-based; conditions: hela; method in brief: as §4
[23] = tested on: MCF7; experiment: Cytotoxicity against human MCF7 cells assessed as surviving fraction after 48 hrs by SRB assay; assay type: functional, cell-based; method in brief: as §4
[24] = Antitumor activity against mouse EAC cells assessed as inhibition of cell viability at 100 ug/ml after 2 hrs by trypan blue exclusion assay; assay type: functional; conditions: Ehrlich; method in brief: as §3
[25] = tested on: Bacillus subtilis; experiment: Antibacterial activity against Bacillus subtilis NCTC 1040 at 5 mg/ml by agar disk diffusion assay; assay type: functional; conditions: read-out: DIZ
[26] = tested on: Escherichia coli; experiment: Antibacterial activity against Escherichia coli NCTC 10416 at 5 mg/ml by agar disk diffusion assay; assay type: functional; conditions: read-out: DIZ
[27] = tested on: Salmonella typhi; experiment: Antibacterial activity against Salmonella typhi NCIMB 9331 at 5 mg/ml by agar disk diffusion assay; assay type: functional, Salmonella enterica subsp. enterica serovar Typhi; conditions: Salmonella enterica, read-out: DIZ
[28] = tested on: Staphylococcus aureus; experiment: Antibacterial activity against Staphylococcus aureus NCTC 7447 at 5 mg/ml by agar disk diffusion assay; assay type: functional; conditions: read-out: DIZ
[29] = tested on: HCT-116; experiment: Cytotoxicity against human HCT116 cells assessed as surviving fraction after 48 hrs by SRB assay; assay type: functional, cell-based; conditions: hct-116; method in brief: as §4

**Q.** What does the source list for `N#CC(=S)Nc1ccc(Cl)c(Cl)c1`?
**A.** diameter of the inhibition zone (DIZ) [1]: 40 mm; zone of inhibition at 1000 µg/mL [2]: 29 mm; MIC [3]: 0.24 µg/mL (≈ 1.04 µM); zone of inhibition at 5000 µg/mL [4]: 56 mm; diameter of the inhibition zone (DIZ) [5]: 41 mm; diameter of the inhibition zone (DIZ) [6]: 38 mm; zone of inhibition at 5000 µg/mL [7]: 44 mm; diameter of the inhibition zone (DIZ) [8]: 43 mm; MIC [9]: 15.6 µg/mL (≈ 67.5 µM); MIC [10]: 3.9 µg/mL (≈ 16.9 µM); MIC [11]: 0.97 µg/mL (≈ 4.2 µM); zone of inhibition at 2500 µg/mL [12]: 40 mm; diameter of the inhibition zone (DIZ) [13]: 37 mm; diameter of the inhibition zone (DIZ) [14]: 35 mm; MIC [15]: 1.95 µg/mL (≈ 8.44 µM); zone of inhibition at 1000 µg/mL [16]: 37 mm; zone of inhibition at 2500 µg/mL [17]: 45 mm; MIC [18]: 0.97 µg/mL (≈ 4.2 µM)

**Q.** Which zone of inhibition at 1000 µg/mL [1] does the source give for `O=C1N(c2ccc(Cl)cc2)CC(=S)N1c1ccc(Cl)c(Cl)c1` here?
**A.** 19 mm

**Q.** What about the MIC [3] of the same compound?
**A.** 0.49 µg/mL (≈ 1.32 µM)

**Q.** What about the zone of inhibition at 2500 µg/mL [5] of the same compound?
**A.** 20 mm

**Q.** What about the zone of inhibition at 5000 µg/mL [6] of the same compound?
**A.** 37 mm

**Q.** What about the zone of inhibition at 5000 µg/mL [7] of the same compound?
**A.** 32 mm

**Q.** What about the zone of inhibition at 5000 µg/mL [8] of the same compound?
**A.** 20 mm

**Q.** And the MIC [9]?
**A.** 31.3 µg/mL (≈ 84.2 µM)

**Q.** And the MIC [10]?
**A.** 15.6 µg/mL (≈ 42 µM)

**Q.** And the MIC [11]?
**A.** 0.97 µg/mL (≈ 2.61 µM)

**Q.** And the zone of inhibition at 2500 µg/mL [13]?
**A.** 32 mm

**Q.** And the zone of inhibition at 1000 µg/mL [14]?
**A.** 29 mm

**Q.** And the MIC [15]?
**A.** 3.9 µg/mL (≈ 10.5 µM)

**Q.** And the zone of inhibition at 1000 µg/mL [16]?
**A.** 25 mm

**Q.** What about the MIC [18] of the same compound?
**A.** 1.95 µg/mL (≈ 5.25 µM)

**Q.** What does the source list for `O=C1N(c2ccc(Cl)cc2)CC(=S)N1c1ccc(Cl)cc1`?
**A.** inhibition at 25 µg/mL [19]: 90%; inhibition at 50 µg/mL [20]: 100%; IC50 ([21]; hepg2): Not Active; IC50 [22]: Not Active; IC50 ([23]; Homo sapiens, MCF7, 48 h, read-out: IC50): 9.36 µg/mL (≈ 27.8 µM); inhibition at 100 µg/mL [24]: 100%

**Q.** For `CCN(CC)CC.N#CC(=S)Nc1ccc(Cl)c(Cl)c1`, which “diameter of the inhibition zone (DIZ)” value [1] is on record?
**A.** 15 mm

**Q.** And the “diameter of the inhibition zone (DIZ)” value [5]?
**A.** 16 mm

**Q.** What about the “diameter of the inhibition zone (DIZ)” value [8] of the same compound?
**A.** 17 mm

**Q.** What about the “diameter of the inhibition zone (DIZ)” value [13] of the same compound?
**A.** 16 mm

**Q.** What about the “diameter of the inhibition zone (DIZ)” value [14] of the same compound?
**A.** 13 mm

**Q.** Which zone of inhibition at 1000 µg/mL [1] does the source give for `N=C1C(=S)N(c2ccc(Cl)cc2)C(=O)N1c1cccc2ccccc12` here?
**A.** 17 mm

**Q.** And the zone of inhibition at 5000 µg/mL [4]?
**A.** 12 mm

**Q.** And the zone of inhibition at 2500 µg/mL [5]?
**A.** 18 mm

**Q.** And the zone of inhibition at 5000 µg/mL [6]?
**A.** 18 mm

**Q.** What about the zone of inhibition at 5000 µg/mL [7] of the same compound?
**A.** 14 mm

**Q.** What about the zone of inhibition at 5000 µg/mL [8] of the same compound?
**A.** 19 mm

**Q.** What about the zone of inhibition at 2500 µg/mL [12] of the same compound?
**A.** 12 mm

**Q.** And the zone of inhibition at 2500 µg/mL [13]?
**A.** 16 mm

**Q.** And the zone of inhibition at 1000 µg/mL [14]?
**A.** 15 mm

**Q.** With `N=C1C(=S)N(c2ccc(Br)cc2)C(=O)N1c1cc(Cl)c(Cl)cc1Cl` as the compound, how does the zone of inhibition at 5000 µg/mL [25] read?
**A.** 16 mm

**Q.** And the zone of inhibition at 5000 µg/mL [7]?
**A.** 14 mm

**Q.** What about the zone of inhibition at 5000 µg/mL [26] of the same compound?
**A.** 16 mm

**Q.** And the zone of inhibition at 5000 µg/mL [27]?
**A.** 18 mm

**Q.** And the zone of inhibition at 5000 µg/mL [28]?
**A.** 16.5 mm

**Q.** Which results are given for `CC1OC(=N)C(=S)N1c1ccc(Cl)c(Cl)c1` (stereo not given)?
**A.** zone of inhibition at 1000 µg/mL [1]: 20 mm; zone of inhibition at 5000 µg/mL [4]: 20 mm; zone of inhibition at 2500 µg/mL [5]: 27 mm; zone of inhibition at 5000 µg/mL [6]: 41 mm; zone of inhibition at 5000 µg/mL [7]: 39 mm; zone of inhibition at 5000 µg/mL [8]: 33 mm; zone of inhibition at 2500 µg/mL [12]: 33 mm; zone of inhibition at 2500 µg/mL [13]: 29 mm; zone of inhibition at 1000 µg/mL [14]: 15 mm; zone of inhibition at 1000 µg/mL [16]: 21 mm; zone of inhibition at 2500 µg/mL [17]: 11 mm

**Q.** For `NNc1nnc2c(n1)n(-c1ccc(Cl)cc1)c(=O)n2-c1ccc(Cl)cc1`, which IC50 [29] is on record?
**A.** Not Active

**Q.** What about the inhibition at 25 µg/mL [19] of the same compound?
**A.** 95%

**Q.** What about the inhibition at 50 µg/mL [20] of the same compound?
**A.** 100%

**Q.** What about the IC50 ([21]; Homo sapiens, HepG2, 48 h, read-out: IC50) of the same compound?
**A.** 1.54 µg/mL (≈ 3.97 µM)

**Q.** What about the IC50 [22] of the same compound?
**A.** Not Active

**Q.** And the IC50 ([23]; mcf7)?
**A.** Not Active

**Q.** And the inhibition at 100 µg/mL [24]?
**A.** 100%
